According to ChEMBL document CHEMBL1667757, “Efficient and novel one-pot synthesis of antifungal active 1-substituted-8-aryl-3-alkyl/aryl-4H-pyrazolo[4,5-f][1,2,4]triazolo[4,3-b][1,2,4]triazepines using solid support” (2011):

Assays:
Type in all cases: functional
Aspergillus flavus [1] = experiment: Antifungal activity against Aspergillus flavus at 500 ug after 24 hrs by paper disc technique; conditions: for zone of inhibition at 500 µg/disc: Aspergillus flavus, 24 h, read-out: DIZ
How it was run: (§1)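 Paper disc diffusion on double-layer potato dextrose agar: 15 mL sterile base topped with 15 mL medium seeded at 40 °C with spores from ten-day cultures; streptomycin added to prevent bacterial growth. Compounds dissolved in DMF at 500 or 1000 µg/mL and applied to 6 mm filter paper discs on chilled seeded plates. Plates incubated at 28 ± 2 °C. Inhibition zone measured from disc centre at 24 h, percent inhibition calculated as (C − T)/C × 100. Fluconazole at same concentrations served as standard.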

Aspergillus niger [2] = experiment: Antifungal activity against Aspergillus niger at 1000 ug after 24 hrs by paper disc technique; conditions: for zone of inhibition at 1000 µg/disc: Aspergillus niger, 24 h, read-out: DIZ; how it was run: as §1
Aspergillus flavus [3] = experiment: Antifungal activity against Aspergillus flavus at 1000 ug after 24 hrs by paper disc technique; conditions: for zone of inhibition at 1000 µg/disc: Aspergillus flavus, 24 h, read-out: DIZ; how it was run: as §1
Rhizopus [4] = experiment: Antifungal activity against Rhizopus species at 500 ug after 24 hrs by paper disc technique; conditions: for zone of inhibition at 500 µg/disc: Rhizopus, 24 h, read-out: DIZ; how it was run: as §1
Aspergillus niger [5] = experiment: Antifungal activity against Aspergillus niger at 500 ug after 24 hrs by paper disc technique; conditions: for zone of inhibition at 500 µg/disc: Aspergillus niger, 24 h, read-out: DIZ; how it was run: as §1
Rhizopus [6] = experiment: Antifungal activity against Rhizopus species at 1000 ug after 24 hrs by paper disc technique; conditions: for zone of inhibition at 1000 µg/disc: Rhizopus, 24 h, read-out: DIZ; how it was run: as §1
Penicillium sp. [7] = experiment: Antifungal activity against Penicillium species at 1000 ug after 24 hrs by paper disc technique; conditions: for zone of inhibition at 1000 µg/disc: Penicillium sp., 24 h, read-out: DIZ; how it was run: as §1
Penicillium sp. [8] = experiment: Antifungal activity against Penicillium species at 500 ug after 24 hrs by paper disc technique; conditions: for zone of inhibition at 500 µg/disc: Penicillium sp., 24 h, read-out: DIZ; how it was run: as §1

| Compound | Activity (Aspergillus flavus [1]) | zone of inhibition at 500 µg/disc (Aspergillus flavus [1]) | percent inhibition (Aspergillus niger [2]) | zone of inhibition at 1000 µg/disc (Aspergillus niger [2]) | percent growth inhibition (Aspergillus flavus [3]) | zone of inhibition at 1000 µg/disc (Aspergillus flavus [3]) | Activity (Rhizopus [4]) | zone of inhibition at 500 µg/disc (Rhizopus [4]) | Activity (Aspergillus niger [5]) | zone of inhibition at 500 µg/disc (Aspergillus niger [5]) | Activity (Rhizopus [6]) | zone of inhibition at 1000 µg/disc (Rhizopus [6]) | percent inhibition (Penicillium sp. [7]) | zone of inhibition at 1000 µg/disc (Penicillium sp. [7]) | Activity (Penicillium sp. [8]) | zone of inhibition at 500 µg/disc (Penicillium sp. [8]) |
| --- | --- | --- | --- | --- | --- | --- | --- | --- | --- | --- | --- | --- | --- | --- | --- | --- |
| O=[N+]([O-])c1ccc(-c2nn(-c3ccccc3)c3c2C=Nc2nnc(Cc4ccccc4)n2N3)cc1 | 33.33% | 20 mm | 23.33% | 14 mm | 13.33% | 8 mm | 46.66% | 28 mm | 3.33% | 2 mm | 40% | 24 mm |  |  |  |  |
| Brc1ccc(-c2nn(-c3ccccc3)c3c2C=Nc2nnc(-c4ccccc4)n2N3)cc1 | 31.33% | 18 mm | 21.33% | 12 mm | 11.33% | 6 mm | 42.66% | 26 mm | 3.33% | 2 mm | 38% | 22 mm | 13.33% | 8 mm | 8.33% | 5 mm |
| Cc1n[nH]c2c1C=Nc1nnc(-c3ccccc3)n1N2 | 33.33% | 20 mm | 53.33% | 32 mm | 40% | 24 mm | 53.33% | 32 mm | 36.66% | 22 mm | 60.66% | 40 mm | 13.33% | 8 mm | 10% | 6 mm |
| O=[N+]([O-])c1ccc(-c2nn(-c3ccccc3)c3c2C=Nc2nnc(-c4ccc([N+](=O)[O-])cc4)n2N3)cc1 | 5% | 3 mm | 25% | 15 mm | 15% | 9 mm | 30% | 18 mm | 13.33% | 8 mm | 38.33% | 23 mm |  |  |  |  |
| Cc1n[nH]c2c1C=Nc1nnc(-c3ccc(Cl)cc3)n1N2 | 36.66% | 22 mm | 53.33% | 32 mm | 40% | 24 mm | 51.66% | 31 mm | 38.33% | 23 mm | 60.66% | 40 mm | 15% | 9 mm | 13.33% | 8 mm |
